Test [1] has as its system DNA. Put plainly: Binding affinity to calf thymus DNA assessed as thermal denaturation temperature at 20 uM after 72 hrs. The test is classed as nucleic-acid assay. The following applies: Bos taurus.
Test [2] has as its system DNA. Put plainly: Binding affinity to calf thymus DNA assessed as thermal denaturation temperature at 20 uM after 18 hrs. The test is classed as nucleic-acid assay. The note with it: Bos taurus.
Test [3] concerns DNA. In words: Binding affinity to calf thymus DNA assessed as thermal denaturation temperature at 20 uM after 4 hrs. The test is classed as nucleic-acid assay. The note with it: Bos taurus.
Test [4] has as its system OVCAR-5. Put plainly: Cytotoxicity against human OVCAR5 cells after 96 hrs by Alamar blue method. The following applies: OVCAR-5, 96 h. The format is functional, cell-based. In a few lines: (§1)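 Cells were exposed to compound continuously for 96 h, and viability was read by Alamar blue. The IC50 is the mean with standard deviation of three independent experiments.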
Background: Alamar Blue is a resazurin reagent that responds to reducing activity.

Test [5] concerns LOX IMVI. Put plainly: Cytotoxicity against human LOXIMVI cells after 24 hrs by Alamar blue method. The test is classed as functional, cell-based.
Test [6] concerns LOX IMVI. In words: Cytotoxicity against human LOXIMVI cells after 96 hrs by Alamar blue method. The test is classed as functional, cell-based. In a few lines: as §1
Test [7] concerns OVCAR-5. In words: Cytotoxicity against human OVCAR5 cells at 1 uM after 96 hrs by Alamar blue method. The format is functional, cell-based.
Test [8] has as its system LOX IMVI. In words: Cytotoxicity against human LOXIMVI cells at 1 uM after 96 hrs by Alamar blue method. The test is classed as functional, cell-based.

In general, ΔTm refers to the shift of the melting midpoint relative to a reference. In general, IC50 refers to the point on the concentration scale where inhibition reaches its midpoint. The low end stands for greater potency in that assay, the high end for weaker potency in that assay.

Calls of active or inactive are those of the source. The calls are words filed in the database; no cut-off is given here.

Consider `COc1cc2c(cc1O)N=C[C@@H]1CCCN1C2=O`, for which the ΔTm is 0.8 °C in the test with DNA [1], 0.7 °C in the test with DNA [2] and 0.5 °C in the test on DNA [3].
Take `CCN(CC)c1ccc2cc(C(=O)NCCCOc3cc4c(cc3OC)C(=O)N3CCC[C@H]3C=N4)c(=O)oc2c1`: the results for the ΔTm with DNA [1], with DNA [2] and in the test on DNA [3] were 3.9 °C, 3.6 °C and 3.4 °C, respectively. In addition, the IC50 was determined as 3.2 µM with OVCAR-5 [4], 1.5 µM in the test with LOX IMVI [5] and 1.4 µM with LOX IMVI [6].
Regarding `CCOC(=O)c1cc2ccc(N(CC)CC)cc2oc1=O`, the ΔTm in the test on DNA [1], in the test on DNA [2] and with DNA [3] was 0.2 °C each time. Besides, the 50% inhibitory concentration (IC50) in the test with OVCAR-5 [4] and in the test with LOX IMVI [6] was greater than 10 µM throughout.
As for `CCN(CC)c1ccc2cc(C(=O)NCCCCNC(=O)CCOc3cc4c(cc3OC)C(=O)N3CCC[C@H]3C=N4)c(=O)oc2c1`, the ΔTm was 1 °C with DNA [1], 0.9 °C with DNA [2] and 0.7 °C in the test with DNA [3]. In addition, the IC50 in the test with OVCAR-5 [4] and in the test with LOX IMVI [6] was greater than 10 µM each time.
Take `CCN(CC)c1ccc2cc(C(=O)NCCCCCCCCOc3cc4c(cc3OC)C(=O)N3CCC[C@H]3C=N4)c(=O)oc2c1`: the ΔTm in the test on DNA [1] was 2.9 °C; in the test on DNA [2], 2 °C; in the test with DNA [3] it was 1.4 °C. Also, the IC50 was found to be 7.8 µM in the test with OVCAR-5 [4] and 4.5 µM with LOX IMVI [6].
In the case of `COc1cc2c(cc1C)N=C[C@@H]1CCCN1C2=O`, the outcome in the test on OVCAR-5 [7] and with LOX IMVI [8] was inactive.

The values above are taken from ChEMBL document CHEMBL1142375, “Fluorescent 7-diethylaminocoumarin pyrrolobenzodiazepine conjugates: synthesis, DNA interaction, cytotoxicity and differential cellular localization” (Bioorg Med Chem Lett, 2008).
